A short description of experiment [1]: Concentration that causes 50% inhibition of mammalian alpha-glucosidase (endoplasmic reticulum glucosidase II) was determined in rat liver; NI is less than 50 % inhibition at 1000 uM.
The target of experiment [2] is T1, Beta-galactosidase (Rattus norvegicus, UniProt D3ZUM4).
T1 sequence (D3ZUM4 whole entry): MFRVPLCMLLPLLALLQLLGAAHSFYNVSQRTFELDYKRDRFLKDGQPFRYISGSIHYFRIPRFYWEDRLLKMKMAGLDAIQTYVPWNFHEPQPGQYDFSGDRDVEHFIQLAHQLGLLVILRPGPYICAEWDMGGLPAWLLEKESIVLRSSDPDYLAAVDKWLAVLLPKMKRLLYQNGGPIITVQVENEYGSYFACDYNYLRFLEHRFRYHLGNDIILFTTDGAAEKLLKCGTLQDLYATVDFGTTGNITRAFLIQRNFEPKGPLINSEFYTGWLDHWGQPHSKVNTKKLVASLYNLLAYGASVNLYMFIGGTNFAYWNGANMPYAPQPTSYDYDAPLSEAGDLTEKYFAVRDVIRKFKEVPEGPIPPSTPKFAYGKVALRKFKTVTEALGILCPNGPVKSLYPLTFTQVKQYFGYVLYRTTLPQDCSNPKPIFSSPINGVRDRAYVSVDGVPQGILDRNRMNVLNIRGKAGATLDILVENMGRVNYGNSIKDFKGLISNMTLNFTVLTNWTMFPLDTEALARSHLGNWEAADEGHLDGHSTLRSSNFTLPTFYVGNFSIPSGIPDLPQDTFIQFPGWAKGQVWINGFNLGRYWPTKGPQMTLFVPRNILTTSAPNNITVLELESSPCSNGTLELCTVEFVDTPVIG
As to the kind of experiment: Concentration that causes 50% inhibition of mammalian epididymal beta-galactosidase was determined in rat epididymis; NI is less than 50 % inhibition at 1000 uM. Type of experiment: tissue-based.

Experiment [3] concerns the target T2, Beta-galactosidase (Bos taurus, UniProt Q58D55).
T2 sequence (Q58D55 whole entry): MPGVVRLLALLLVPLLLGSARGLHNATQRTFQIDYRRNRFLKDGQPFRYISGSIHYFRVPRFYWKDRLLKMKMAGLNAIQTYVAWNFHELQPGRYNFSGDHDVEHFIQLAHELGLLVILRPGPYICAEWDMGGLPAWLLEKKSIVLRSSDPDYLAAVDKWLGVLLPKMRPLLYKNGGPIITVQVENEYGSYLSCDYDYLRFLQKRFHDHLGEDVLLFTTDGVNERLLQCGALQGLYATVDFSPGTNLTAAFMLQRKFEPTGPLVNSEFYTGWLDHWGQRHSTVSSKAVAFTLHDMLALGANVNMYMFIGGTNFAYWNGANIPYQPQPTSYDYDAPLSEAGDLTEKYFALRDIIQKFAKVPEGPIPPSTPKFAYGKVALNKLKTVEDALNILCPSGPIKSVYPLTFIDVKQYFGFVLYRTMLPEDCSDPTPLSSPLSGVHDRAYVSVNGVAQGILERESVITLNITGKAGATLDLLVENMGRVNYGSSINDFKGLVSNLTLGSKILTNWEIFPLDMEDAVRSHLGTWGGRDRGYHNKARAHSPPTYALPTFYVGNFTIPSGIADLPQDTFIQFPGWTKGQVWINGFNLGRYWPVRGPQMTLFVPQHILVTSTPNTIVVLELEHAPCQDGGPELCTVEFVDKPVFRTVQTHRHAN
As to the kind of experiment: Concentration that causes 50% inhibition of mammalian lysosomal beta-galactosidase was determined in bovine liver; NI is less than 50 % inhibition at 1000 uM.

Experiment [4] concerns the target T1, Beta-galactosidase. As to the kind of experiment: Concentration that causes 50% inhibition of mammalian lysosomal beta-galactosidase was determined in rat liver; NI is less than 50 % inhibition at 1000 uM.
The target in experiment [5] is T3, Trehalase (Rattus norvegicus, UniProt O70282).
T3 sequence (O70282 whole entry): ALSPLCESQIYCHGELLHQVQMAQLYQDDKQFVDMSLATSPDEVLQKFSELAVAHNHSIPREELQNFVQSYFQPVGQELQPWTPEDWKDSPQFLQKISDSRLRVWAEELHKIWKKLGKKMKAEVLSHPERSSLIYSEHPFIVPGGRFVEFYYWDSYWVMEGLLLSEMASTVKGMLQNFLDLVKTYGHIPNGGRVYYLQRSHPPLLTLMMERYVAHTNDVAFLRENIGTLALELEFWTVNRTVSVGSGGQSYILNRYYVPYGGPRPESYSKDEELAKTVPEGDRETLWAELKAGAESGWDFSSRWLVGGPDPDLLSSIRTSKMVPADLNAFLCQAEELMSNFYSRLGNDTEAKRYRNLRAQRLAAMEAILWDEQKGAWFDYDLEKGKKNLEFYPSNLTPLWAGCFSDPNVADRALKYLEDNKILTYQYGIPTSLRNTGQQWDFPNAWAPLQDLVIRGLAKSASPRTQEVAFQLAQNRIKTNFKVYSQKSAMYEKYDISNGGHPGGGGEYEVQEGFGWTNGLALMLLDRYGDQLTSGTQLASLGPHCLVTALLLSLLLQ
As to the kind of experiment: Concentration that causes 50% inhibition of mammalian trehalase was determined in rat intestine.

Experiment [6] addresses T1, Beta-galactosidase. As to the kind of experiment: Concentration that causes 50% inhibition of mammalian epididymal beta-galactosidase was determined in rat epididymis NI is less than 50 % inhibition at 1000 uM. Type of experiment: tissue-based.
Experiment [7] concerns the target T2, Beta-galactosidase. As to the kind of experiment: Concentration that causes 50% inhibition of mammalian cytosolic beta-galactosidase was determined in bovine liver NI is less than 50 % inhibition at 1000 uM. Format: tissue-based.
The target of experiment [8] is T1, Beta-galactosidase. As to the kind of experiment: Concentration that causes 50% inhibition of mammalian lysosomal beta-galactosidase was determined in rat liverNI is less than 50 % inhibition at 1000 uM.
The target of experiment [9] is T2, Beta-galactosidase. As to the kind of experiment: Concentration that causes 50% inhibition of mammalian lysosomal beta-galactosidase was determined in bovine liver NI is less than 50 % inhibition at 1000 uM. Format: tissue-based.
Experiment [10] can be described thus: Concentration that causes 50% inhibition of mammalian alpha-glucosidase (endoplasmic reticulum glucosidase II) was determined in rat liver NI is less than 50 % inhibition at 1000 uM. Type of experiment: tissue-based.
The target in experiment [11] is Lactase/phlorizin hydrolase (Rattus norvegicus, UniProt Q02401). As to the kind of experiment: Tested for competitive inhibition of rat intestinal lactase. A digest of the protocol:
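Brush border membranes from rat small intestine, assayed at pH 5.8 with lactose as substrate. Released D-glucose was measured colorimetrically by the D-glucose oxidase–peroxidase method. Ki and inhibition mode were determined.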

Experiment [12] has as its target T3, Trehalase. As to the kind of experiment: Concentration that causes 50% inhibition of mammalian trehalase was determined in rat intestine; NI is less than 50 % inhibition at 1000 micro M.
Experiment [13] addresses T4, Alpha-glucosidase (Bos taurus, UniProt Q9MYM4). As to the kind of experiment: Inhibition of mammalian alpha-glucosidase (lysosomal) was determined in bovine liver; NI is less than 50 % inhibition at 1000 uM.
Experiment [14] deals with Lysosomal alpha-glucosidase (Rattus norvegicus, UniProt Q6P7A9). As to the kind of experiment: Concentration that causes 50% inhibition of mammalian alpha-glucosidase (lysosomal) was determined in rat liver; NI is less than 50 % inhibition at 1000 uM.
Lysosomal alpha-glucosidase, sequence (Q6P7A9 whole entry): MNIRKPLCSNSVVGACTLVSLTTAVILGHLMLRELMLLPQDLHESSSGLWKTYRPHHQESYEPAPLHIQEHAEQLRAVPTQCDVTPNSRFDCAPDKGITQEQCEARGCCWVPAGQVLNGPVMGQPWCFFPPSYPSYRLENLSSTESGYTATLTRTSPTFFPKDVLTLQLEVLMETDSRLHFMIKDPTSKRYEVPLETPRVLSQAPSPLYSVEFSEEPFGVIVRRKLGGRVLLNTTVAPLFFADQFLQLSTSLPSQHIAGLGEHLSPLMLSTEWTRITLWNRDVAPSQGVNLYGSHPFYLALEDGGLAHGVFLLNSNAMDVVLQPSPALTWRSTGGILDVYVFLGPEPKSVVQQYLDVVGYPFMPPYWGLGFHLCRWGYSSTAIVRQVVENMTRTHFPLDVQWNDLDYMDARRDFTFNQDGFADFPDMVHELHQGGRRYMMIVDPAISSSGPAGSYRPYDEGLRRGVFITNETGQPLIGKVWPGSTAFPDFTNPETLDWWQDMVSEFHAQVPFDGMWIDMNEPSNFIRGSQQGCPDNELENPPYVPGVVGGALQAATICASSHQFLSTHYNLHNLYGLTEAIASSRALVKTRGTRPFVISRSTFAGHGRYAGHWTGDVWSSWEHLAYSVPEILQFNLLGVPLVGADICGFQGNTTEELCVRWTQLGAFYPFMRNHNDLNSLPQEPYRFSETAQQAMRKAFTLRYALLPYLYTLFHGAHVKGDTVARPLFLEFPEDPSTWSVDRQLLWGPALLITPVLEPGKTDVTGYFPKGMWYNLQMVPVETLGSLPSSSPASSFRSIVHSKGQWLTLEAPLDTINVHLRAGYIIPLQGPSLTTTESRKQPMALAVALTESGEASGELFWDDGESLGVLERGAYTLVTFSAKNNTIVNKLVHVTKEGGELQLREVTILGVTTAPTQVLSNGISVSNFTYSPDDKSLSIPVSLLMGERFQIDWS
In experiment [15] the target is T3, Trehalase. As to the kind of experiment: Concentration that causes 50% inhibition of mammalian trehalase was determined in rat intestine; NI is less than 50 % inhibition at 1000 uM.
Experiment [16] in a line: Concentration that causes 50% inhibition of mammalian alpha-glucosidase (endoplasmic reticulum glucosidase II) was determined in rat liver. Format: tissue-based.
The target of experiment [17] is T4, Alpha-glucosidase. As to the kind of experiment: Inhibition of mammalian alpha-glucosidase (lysosomal) was determined in bovine liver. Format: tissue-based.
The target of experiment [18] is T2, Beta-galactosidase. As to the kind of experiment: Concentration that causes 50% inhibition of mammalian cytosolic beta-galactosidase was determined in bovine liver; NI is less than 50 % inhibition at 1000 uM.
For experiment [19], the target named is T1, Beta-galactosidase. As to the kind of experiment: Concentration that causes 50% inhibition of mammalian beta-galactosidase was determined in rat intestine; NI is less than 50 % inhibition at 1000 uM.
The target in experiment [20] is T1, Beta-galactosidase. As to the kind of experiment: Concentration that causes 50% inhibition of mammalian beta-galactosidase was determined in rat epididymis; NI is less than 50 % inhibition at 1000 uM. Format: tissue-based.
The target in experiment [21] is T1, Beta-galactosidase. As to the kind of experiment: Concentration that causes 50% inhibition of mammalian lactase beta-galactosidase was determined in rat intestine; NI is less than 50 % inhibition at 1000 uM.

T4 sequence (Q9MYM4 whole entry): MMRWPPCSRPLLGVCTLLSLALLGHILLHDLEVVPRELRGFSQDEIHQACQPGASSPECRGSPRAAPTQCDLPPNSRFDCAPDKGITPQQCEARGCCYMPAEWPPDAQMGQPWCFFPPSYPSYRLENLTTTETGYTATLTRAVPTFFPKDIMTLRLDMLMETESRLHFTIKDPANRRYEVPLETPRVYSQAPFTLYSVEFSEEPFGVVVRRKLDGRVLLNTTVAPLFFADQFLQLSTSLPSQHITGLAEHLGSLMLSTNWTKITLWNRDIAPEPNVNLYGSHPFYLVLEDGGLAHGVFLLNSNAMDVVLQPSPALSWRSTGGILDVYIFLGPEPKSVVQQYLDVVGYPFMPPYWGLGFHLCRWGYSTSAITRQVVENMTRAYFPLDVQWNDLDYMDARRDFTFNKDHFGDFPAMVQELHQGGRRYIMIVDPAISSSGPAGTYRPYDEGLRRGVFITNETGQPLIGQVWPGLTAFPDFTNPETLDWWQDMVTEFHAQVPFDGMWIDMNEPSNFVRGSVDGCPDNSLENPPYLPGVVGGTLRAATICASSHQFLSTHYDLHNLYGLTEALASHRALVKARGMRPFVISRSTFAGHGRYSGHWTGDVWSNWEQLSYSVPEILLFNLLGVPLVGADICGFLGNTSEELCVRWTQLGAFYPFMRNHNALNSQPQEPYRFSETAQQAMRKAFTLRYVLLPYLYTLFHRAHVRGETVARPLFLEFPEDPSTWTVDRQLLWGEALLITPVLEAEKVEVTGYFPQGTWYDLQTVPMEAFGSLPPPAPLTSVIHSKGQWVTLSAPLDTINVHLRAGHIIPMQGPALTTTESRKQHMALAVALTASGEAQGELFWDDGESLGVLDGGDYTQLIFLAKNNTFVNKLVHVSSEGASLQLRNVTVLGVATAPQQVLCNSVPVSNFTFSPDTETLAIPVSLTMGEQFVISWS
Lactase/phlorizin hydrolase, sequence (Q02401 868-1928 limits assumed): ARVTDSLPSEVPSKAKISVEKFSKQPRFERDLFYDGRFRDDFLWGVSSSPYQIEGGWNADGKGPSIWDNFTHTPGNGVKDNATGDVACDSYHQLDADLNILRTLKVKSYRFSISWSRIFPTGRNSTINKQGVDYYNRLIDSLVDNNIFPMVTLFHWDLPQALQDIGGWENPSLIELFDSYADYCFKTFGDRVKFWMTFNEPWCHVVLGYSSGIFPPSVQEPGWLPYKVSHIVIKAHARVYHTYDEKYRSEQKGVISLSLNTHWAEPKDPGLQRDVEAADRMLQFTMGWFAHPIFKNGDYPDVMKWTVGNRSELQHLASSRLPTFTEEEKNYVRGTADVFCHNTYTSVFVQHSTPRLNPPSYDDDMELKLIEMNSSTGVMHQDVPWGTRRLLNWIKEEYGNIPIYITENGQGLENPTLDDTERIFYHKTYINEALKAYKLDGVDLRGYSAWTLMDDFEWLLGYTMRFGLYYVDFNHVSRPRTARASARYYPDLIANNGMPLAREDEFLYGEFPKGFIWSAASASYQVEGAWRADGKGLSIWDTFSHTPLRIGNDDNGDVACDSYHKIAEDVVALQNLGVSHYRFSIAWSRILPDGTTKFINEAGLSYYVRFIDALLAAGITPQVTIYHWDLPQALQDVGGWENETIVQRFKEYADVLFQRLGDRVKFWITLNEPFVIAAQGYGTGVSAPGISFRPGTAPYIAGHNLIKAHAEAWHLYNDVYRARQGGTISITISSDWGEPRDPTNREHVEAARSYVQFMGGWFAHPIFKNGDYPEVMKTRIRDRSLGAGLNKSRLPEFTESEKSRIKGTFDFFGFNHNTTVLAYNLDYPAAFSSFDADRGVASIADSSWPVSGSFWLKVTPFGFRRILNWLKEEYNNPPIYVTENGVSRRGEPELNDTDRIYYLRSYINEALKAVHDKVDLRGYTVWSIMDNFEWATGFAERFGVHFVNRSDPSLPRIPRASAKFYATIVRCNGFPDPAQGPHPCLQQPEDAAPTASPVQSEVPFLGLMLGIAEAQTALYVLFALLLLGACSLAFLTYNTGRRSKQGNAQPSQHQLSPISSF

In general, IC50 refers to the point on the concentration scale where inhibition reaches its midpoint. The low end stands for higher potency, the high end for lower potency. For `OC[C@H]1N[C@H](CO)[C@@H](O)[C@@H]1O`, the IC50 result in [1], in [2], in experiment [3] and in [4] was “No inhibition” in each case.

`OC[C@H]1NC[C@H](O)[C@@H](O)[C@@H]1O` (stereo in doubt; 1) [DUVOGLUSTAT]: the IC50 in [5] is 42 µM; in experiment [6], “No inhibition”; in experiment [7], “No inhibition”; in [8], “No inhibition”; in experiment [9] it was “No inhibition”.

For orientation: Ki means a dissociation constant, usually derived from enzyme kinetics or from competition with a known ligand. Read a high Ki as a looser hold on the target. As to `OC[C@H]1NCC[C@H](O)[C@@H]1O`, the IC50 entry in experiment [10], in [2], in experiment [3], in experiment [12], in [13] and in [4] was “No inhibition” throughout. Besides, the IC50 result in experiment [14] is given as “No inhibition”. The compound further displayed an inhibition constant Ki in experiment [11] of 1.9 µM.

In the case of `OC[C@H]1NC[C@H](O)[C@@H](O)[C@@H]1O` [DUVOGLUSTAT], the IC50 entry in [15], in [1], in [2], in experiment [3], in [13] and in experiment [4] was “No inhibition” each time. Besides, the IC50 entry in [14] is “No inhibition”.

On to `OC[C@H]1NCC[C@@H](O)[C@@H]1O` [FAGOMINE], for which the IC50 entry in [15] was “No inhibition”; in experiment [2], “No inhibition”; in experiment [3] it was “No inhibition”; in experiment [16] it was 840 µM; in [4] it was “No inhibition”; in experiment [17], 520 µM. The half-inhibitory concentration (IC50) result in [14] is “No inhibition”.

Consider `OC[C@H]1NC[C@H](O)[C@@H](O)[C@@H]1O` (stereo in doubt; 4) [DUVOGLUSTAT], for which, in experiment [18], the IC50 result is listed as “No inhibition”.

Consider `OC[C@H]1NC[C@H](O)[C@@H](O)[C@@H]1O` (stereo in doubt; 2) [DUVOGLUSTAT], for which the IC50 result in experiment [10], in [19] and in experiment [20] was “No inhibition” in each case.

Consider `OC[C@H]1NCC[C@@H](O)[C@H]1O`, for which the half-maximal inhibitory concentration (IC50) result in experiment [18], in [15], in [1], in experiment [3], in experiment [6] and in experiment [21] was “No inhibition” throughout. Besides, the concentration for half-maximal inhibition (IC50) result in experiment [4] and in [14] was “No inhibition” in each case.

Source of the values: ChEMBL document CHEMBL1127386, “Nitrogen-in-the-ring pyranoses and furanoses: structural basis of inhibition of mammalian glycosidases” (J Med Chem, 1994).
